Each block holds one molecule with its values, some of them ahead of it.
Assays:
Type in all cases: cell-based
GABA transporter 3 = target: T1, GABA transporter 3 (Mus musculus, UniProt P31649); assay: Inhibition of mouse GAT2 expressed in HEK293 cells assessed as reduction in [3H]GABA uptake after 3 mins by scintillation counting method
T1 sequence (P31649 whole entry): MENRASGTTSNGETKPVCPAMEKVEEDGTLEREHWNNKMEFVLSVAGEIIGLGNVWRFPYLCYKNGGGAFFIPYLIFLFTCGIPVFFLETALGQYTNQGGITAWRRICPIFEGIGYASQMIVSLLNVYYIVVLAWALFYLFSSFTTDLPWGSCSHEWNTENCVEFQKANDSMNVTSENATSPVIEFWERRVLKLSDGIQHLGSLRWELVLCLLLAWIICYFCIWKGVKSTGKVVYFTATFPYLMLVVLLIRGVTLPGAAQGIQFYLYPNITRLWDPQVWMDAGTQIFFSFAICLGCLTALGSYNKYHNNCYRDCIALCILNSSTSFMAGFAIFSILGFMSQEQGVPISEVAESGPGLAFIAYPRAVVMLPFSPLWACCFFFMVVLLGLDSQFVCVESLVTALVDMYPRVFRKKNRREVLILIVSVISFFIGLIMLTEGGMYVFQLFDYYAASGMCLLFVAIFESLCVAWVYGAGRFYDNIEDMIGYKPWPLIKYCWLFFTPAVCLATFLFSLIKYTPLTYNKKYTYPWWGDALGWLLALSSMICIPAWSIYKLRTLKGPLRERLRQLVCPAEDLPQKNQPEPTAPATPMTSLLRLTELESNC
Method in brief: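 HEK293 cells stably expressing mouse GAT2 were kept under blasticidin-S (5 µg/mL) selection. Ice-cold washes preceded scintillation counting. IC50 came from a variable-slope sigmoidal fit.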

[1] = target: Sodium- and chloride-dependent GABA transporter 1 (Mus musculus, UniProt P31648); assay: Inhibition of mouse GAT1 expressed in HEK293 cells assessed as reduction in [3H]GABA uptake after 3 mins by scintillation counting method
Method in brief: (§1)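 HEK293 lines stably expressing a single mouse GAT subtype, kept under blasticidin-S (5 µg/mL) selection. Cells were assayed about 24 h after plating with 30 nM [3H]GABA plus varying compound concentrations for 3 min at 37 °C in HBSS buffered with 20 mM HEPES (1 mM CaCl2, 1 mM MgCl2, pH 7.4). Cells were washed ice-cold and radioactivity counted. IC50 came from sigmoidal variable-slope fits.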

GABA transporter 2 = target: T2, GABA transporter 2 (Mus musculus, UniProt P31651); assay: Inhibition of mouse BGT1 expressed in HEK293 cells assessed as reduction in [3H]GABA uptake after 3 mins by scintillation counting method; conditions: read-out: IC50; method in brief: as §1
T2 sequence (P31651 whole entry): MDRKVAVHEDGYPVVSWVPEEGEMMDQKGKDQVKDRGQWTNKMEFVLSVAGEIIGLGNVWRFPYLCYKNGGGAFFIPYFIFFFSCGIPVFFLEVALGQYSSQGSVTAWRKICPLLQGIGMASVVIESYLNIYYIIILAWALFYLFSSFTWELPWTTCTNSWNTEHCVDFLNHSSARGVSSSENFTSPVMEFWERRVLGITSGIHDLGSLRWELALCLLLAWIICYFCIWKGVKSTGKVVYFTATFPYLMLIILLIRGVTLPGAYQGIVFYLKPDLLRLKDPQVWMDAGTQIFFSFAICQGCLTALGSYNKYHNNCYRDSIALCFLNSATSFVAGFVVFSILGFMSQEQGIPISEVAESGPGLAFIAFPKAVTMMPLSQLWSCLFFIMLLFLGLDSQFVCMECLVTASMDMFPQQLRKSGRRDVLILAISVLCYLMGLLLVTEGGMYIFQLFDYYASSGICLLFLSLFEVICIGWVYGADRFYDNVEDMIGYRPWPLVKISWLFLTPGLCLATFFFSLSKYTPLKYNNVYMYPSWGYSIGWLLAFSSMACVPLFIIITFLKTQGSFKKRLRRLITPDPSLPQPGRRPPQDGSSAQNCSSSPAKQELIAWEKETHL

[2] = target: Sodium- and chloride-dependent GABA transporter 1 (Homo sapiens, UniProt P30531); conditions: read-out: IC50
Sequence of Sodium- and chloride-dependent GABA transporter 1 (Homo sapiens, UniProt P30531) (P30531 whole entry): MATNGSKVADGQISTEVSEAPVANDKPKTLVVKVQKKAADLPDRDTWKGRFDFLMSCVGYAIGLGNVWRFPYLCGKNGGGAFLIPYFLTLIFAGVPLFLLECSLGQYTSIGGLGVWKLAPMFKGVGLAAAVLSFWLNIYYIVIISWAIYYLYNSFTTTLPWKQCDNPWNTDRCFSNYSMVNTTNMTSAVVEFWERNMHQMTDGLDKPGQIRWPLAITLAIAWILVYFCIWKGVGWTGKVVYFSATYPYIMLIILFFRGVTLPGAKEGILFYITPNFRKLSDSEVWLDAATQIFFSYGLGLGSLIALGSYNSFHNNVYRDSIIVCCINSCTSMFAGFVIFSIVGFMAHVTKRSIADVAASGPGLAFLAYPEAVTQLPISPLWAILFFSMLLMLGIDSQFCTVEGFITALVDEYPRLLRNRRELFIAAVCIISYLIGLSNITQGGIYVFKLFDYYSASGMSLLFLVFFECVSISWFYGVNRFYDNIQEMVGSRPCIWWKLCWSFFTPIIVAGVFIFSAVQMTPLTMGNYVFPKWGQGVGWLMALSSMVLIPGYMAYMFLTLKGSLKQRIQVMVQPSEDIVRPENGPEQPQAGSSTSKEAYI

SMILES: COc1cccc(CN2CCC(NC(=O)c3ccncc3)CC2)c1
- IC50 (GABA transporter 3): > 1000 µM
- IC50 [1]: > 1000 µM
- IC50 (GABA transporter 2): > 1000 µM

- IC50 (GABA transporter 3): 590 µM
- IC50 [1]: > 1000 µM
- IC50 (GABA transporter 2): 77 µM
SMILES: O=C(NC1CCN(Cc2ccccc2)CC1)c1ccc(Cl)cc1

SMILES: COC(=O)c1cccc(CN2CCC(NC(=O)c3ccc(Cl)nc3Cl)CC2)c1
- IC50 (GABA transporter 3): > 300 µM
- IC50 [1]: > 300 µM
- IC50 (GABA transporter 2): > 300 µM

SMILES: COc1cccc(CN2CCC(NC(=O)c3ccc(Cl)cc3Cl)CC2)c1
- IC50 (GABA transporter 3): > 200 µM
- IC50 [1]: > 200 µM
- IC50 (GABA transporter 2): 26 µM

SMILES: O=C(NC1CCN(Cc2cccc(OCCO)c2)CC1)c1ccc(Cl)nc1Cl
- IC50 (GABA transporter 3): > 300 µM
- IC50 [1]: > 300 µM
- IC50 (GABA transporter 2): > 300 µM

SMILES: O=C(NC1CCN(Cc2cccc(Cl)c2)CC1)c1ccc(Cl)cc1Cl
- IC50 (GABA transporter 3): > 300 µM
- IC50 [1]: > 300 µM
- IC50 (GABA transporter 2): > 300 µM

- IC50 (GABA transporter 3): 1200 µM
- IC50 [1]: > 1000 µM
- IC50 (GABA transporter 2): 30 µM
SMILES: COc1cc(CN2CCC(NC(=O)c3ccc(Cl)cc3Cl)CC2)cc(OC)c1

SMILES: O=C(NC1CCN(Cc2cccc(F)c2)CC1)c1ccc(Cl)cc1Cl
- IC50 (GABA transporter 3): > 1000 µM
- IC50 [1]: > 1000 µM
- IC50 (GABA transporter 2): 34 µM

SMILES: O=C(NC1CCN(Cc2cccc(O)c2)CC1)c1ccc(Cl)nc1Cl
- IC50 (GABA transporter 3): > 300 µM
- IC50 [1]: > 300 µM
- IC50 (GABA transporter 2): > 300 µM

SMILES: O=C(NC1CCN(Cc2c[nH]c3ccccc23)CC1)c1ccc(Cl)nc1Cl
- IC50 (GABA transporter 3): > 300 µM
- IC50 [1]: > 300 µM
- IC50 (GABA transporter 2): 58 µM

SMILES: Clc1ccc(CNC2CCN(Cc3ccccc3)CC2)c(Cl)c1
- IC50 [2]: > 400 µM
- IC50 (GABA transporter 3): > 400 µM
- IC50 (GABA transporter 2): 112 µM

SMILES: Cc1cc(C)cc(CN2CCC(NC(=O)c3ccc(Cl)cc3Cl)CC2)c1
- IC50 (GABA transporter 3): > 300 µM
- IC50 [1]: > 300 µM
- IC50 (GABA transporter 2): > 300 µM

SMILES: O=C(NC1CCN(Cc2ccccc2)CC1)c1cccnc1Cl
- IC50 (GABA transporter 3): > 1000 µM
- IC50 [1]: > 1000 µM
- IC50 (GABA transporter 2): 1650 µM

SMILES: COc1cccc(CN2CCC(NC(=O)c3cccnc3)CC2)c1
- IC50 (GABA transporter 3): > 1000 µM
- IC50 [1]: > 1000 µM
- IC50 (GABA transporter 2): > 1000 µM

SMILES: COc1cccc(CN2CCC(NC(=O)c3cccs3)CC2)c1
- IC50 (GABA transporter 3): > 400 µM
- IC50 [1]: > 400 µM
- IC50 (GABA transporter 2): 390 µM

SMILES: O=C(O)c1cccc(CN2CCC(NC(=O)c3ccc(Cl)nc3Cl)CC2)c1
- IC50 (GABA transporter 3): > 300 µM
- IC50 [1]: > 300 µM
- IC50 (GABA transporter 2): > 300 µM

SMILES: O=C(NC1CCN(Cc2cccc(OC(F)(F)F)c2)CC1)c1ccc(Cl)cc1Cl
- IC50 (GABA transporter 3): > 1000 µM
- IC50 [1]: > 1000 µM
- IC50 (GABA transporter 2): 160 µM

SMILES: O=C(NC1CCN(Cc2ccccc2)CC1)c1ccncc1
- IC50 (GABA transporter 3): > 1000 µM
- IC50 [1]: > 1000 µM
- IC50 (GABA transporter 2): 1150 µM

SMILES: NC(=O)c1cccc(CN2CCC(NC(=O)c3ccc(Cl)nc3Cl)CC2)c1
- IC50 (GABA transporter 3): > 300 µM
- IC50 [1]: > 300 µM
- IC50 (GABA transporter 2): > 300 µM

- IC50 [2]: > 1000 µM
- IC50 (GABA transporter 3): 349 µM
- IC50 (GABA transporter 2): 106 µM
SMILES: O=C(OC1CCN(Cc2ccccc2)CC1)c1ccccc1

SMILES: O=C(NC1CCN(Cc2ccccc2)CC1)c1cccnc1
- IC50 (GABA transporter 3): > 1000 µM
- IC50 [1]: > 1000 µM
- IC50 (GABA transporter 2): > 1000 µM

- IC50 (GABA transporter 3): 150 µM
- IC50 [1]: > 1000 µM
- IC50 (GABA transporter 2): 39 µM
SMILES: O=C(NC1CCN(Cc2ccccc2)CC1)c1cnccc1Cl

SMILES: O=C(NC1CCN(Cc2ccc3c(c2)OCO3)CC1)c1ccc(Cl)nc1Cl
- IC50 (GABA transporter 3): > 300 µM
- IC50 [1]: > 300 µM
- IC50 (GABA transporter 2): 60 µM

SMILES: O=C(NC1CCN(Cc2ccccc2)CC1)c1ccccc1Cl
- IC50 (GABA transporter 3): > 400 µM
- IC50 [1]: > 400 µM
- IC50 (GABA transporter 2): 151 µM

SMILES: O=C(NC1CCN(Cc2cc(Cl)cc(Cl)c2)CC1)c1ccc(Cl)cc1Cl
- IC50 (GABA transporter 3): > 300 µM
- IC50 [1]: > 300 µM
- IC50 (GABA transporter 2): > 300 µM

SMILES: O=C(OC1CCN(Cc2ccccc2)CC1)c1ccc(Cl)cc1Cl
- IC50 [2]: > 1000 µM
- IC50 (GABA transporter 3): > 1000 µM
- IC50 (GABA transporter 2): > 1000 µM

- IC50 (GABA transporter 3): 540 µM
- IC50 [1]: > 1000 µM
- IC50 (GABA transporter 2): 115 µM
SMILES: COc1cccc(CN2CCC(NC(=O)c3ccc(Cl)nc3)CC2)c1

SMILES: Cc1cccc(CN2CCC(NC(=O)c3ccc(Cl)cc3Cl)CC2)c1
- IC50 (GABA transporter 3): > 300 µM
- IC50 [1]: > 300 µM
- IC50 (GABA transporter 2): > 300 µM

SMILES: COc1cccc(CN2CCC(NC(=O)c3cccnc3Cl)CC2)c1
- IC50 (GABA transporter 3): > 1000 µM
- IC50 [1]: > 1000 µM
- IC50 (GABA transporter 2): 1670 µM

SMILES: O=C(NC1CCN(Cc2cccs2)CC1)c1ccc(Cl)nc1Cl
- IC50 (GABA transporter 3): > 300 µM
- IC50 [1]: > 300 µM
- IC50 (GABA transporter 2): > 300 µM

SMILES: O=C(NC1CCN(Cc2ccc(-c3ccccc3)cc2)CC1)c1ccc(Cl)nc1Cl
- IC50 (GABA transporter 3): > 300 µM
- IC50 [1]: > 300 µM
- IC50 (GABA transporter 2): > 300 µM

SMILES: O=C(NC1CCN(Cc2cccc([N+](=O)[O-])c2)CC1)c1ccc(Cl)nc1Cl
- IC50 (GABA transporter 3): > 300 µM
- IC50 [1]: > 300 µM
- IC50 (GABA transporter 2): > 300 µM

SMILES: O=C(NC1CCN(Cc2ccc(OC(F)(F)F)cc2)CC1)c1ccc(Cl)cc1Cl
- IC50 (GABA transporter 3): > 1000 µM
- IC50 [1]: > 1000 µM
- IC50 (GABA transporter 2): > 1000 µM

SMILES: O=C(NC1CCN(Cc2ccccc2)CC1)c1ccnc(Cl)c1
- IC50 (GABA transporter 3): > 1000 µM
- IC50 [1]: > 1000 µM
- IC50 (GABA transporter 2): 300 µM

- IC50 (GABA transporter 3): > 400 µM
- IC50 [1]: > 400 µM
- IC50 (GABA transporter 2): 179 µM
SMILES: O=C(NC1CCN(Cc2ccccc2)CC1)c1cccs1

Source: ChEMBL document CHEMBL4028872, “Structure-Activity Relationship, Pharmacological Characterization, and Molecular Modeling of Noncompetitive Inhibitors of the Betaine/γ-Aminobutyric Acid Transporter 1 (BGT1)” (J Med Chem, 2017)
